GSK3B inh: human GSK3beta kinase inhibitors, primary screen, biochemical, cell-free homogeneous, HTS | Glycogen synthase kinase-3 beta (Homo sapiens), P49841 | GST-GSK3beta kinase, ADP-Glo luminescence, 60 min; hits give low values | activity score (negative = inhibition), % at 10 µM | hit rate 0.038% among 300,000 | AID 2097, 2009;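 active = more than half of replicate wells score below -50%, meaning over 50% inhibition versus plate controls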;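 note: 0% = median DMSO wells and -100% = median GW8510 positive control wells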
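Test system: GST-tagged human GSK3beta kinase, cell-free; evaluation: activity score scaled between in-plate DMSO and GW8510 controls; measured by: ADP-Glo luminescence; incubation: 60 min reaction, RT; benchmarks: DMSO and 20 µM GW8510; reagent: peptide substrate plus 25 µM ATP (final); medium: Tris/MgCl2 kinase buffer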
STK33 inh: inhibitors of purified STK33 kinase, primary screen, biochemical, ADP-Glo luminescence, homogeneous, cell-free; hit rate 0.073% among 320,000; MBP phosphorylation; Serine/threonine-protein kinase 33 (Homo sapiens), Q9BYT3; inhibition, % at 10 µM;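 active = inhibition at or above 25%, using the most active replicate where run in duplicate; inactive = inhibition below 25%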
CDK5 inh: inhibitors of human CDK5/p35 kinase, primary screen, biochemical, single concentration | Cyclin-dependent kinase 5 (Homo sapiens) + Cyclin-dependent kinase 5 activator 1 (Homo … | Recombinant CDK5/p35, ADP-Glo luminescence, 60 min | inhibition, % at 10 µM | hit rate 0.01% among 330,000;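 active = highest replicate inhibition of at least 50% and at least 75% of replicates reaching 50%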;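 note: plate controls were DMSO neutral control for no effect and GW8510 at 10 µM for full effect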
Target sequence (Q00535 whole entry, looked up): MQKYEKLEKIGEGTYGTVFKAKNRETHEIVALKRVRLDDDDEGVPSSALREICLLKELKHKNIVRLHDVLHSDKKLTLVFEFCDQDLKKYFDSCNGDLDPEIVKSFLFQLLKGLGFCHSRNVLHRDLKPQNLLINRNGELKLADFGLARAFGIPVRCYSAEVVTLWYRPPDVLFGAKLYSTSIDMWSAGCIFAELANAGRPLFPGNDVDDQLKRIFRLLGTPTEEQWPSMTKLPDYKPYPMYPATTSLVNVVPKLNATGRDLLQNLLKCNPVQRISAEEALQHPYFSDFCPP
Target sequence (Q15078 whole entry, looked up): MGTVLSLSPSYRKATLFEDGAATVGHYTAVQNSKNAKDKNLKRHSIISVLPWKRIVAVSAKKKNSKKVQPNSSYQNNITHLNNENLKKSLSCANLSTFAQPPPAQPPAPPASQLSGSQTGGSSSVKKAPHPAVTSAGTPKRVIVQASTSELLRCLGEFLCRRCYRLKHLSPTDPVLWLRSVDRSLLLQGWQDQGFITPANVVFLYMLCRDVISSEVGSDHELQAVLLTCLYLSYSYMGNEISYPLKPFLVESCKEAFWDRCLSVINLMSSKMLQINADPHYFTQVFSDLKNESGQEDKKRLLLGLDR
Dyrk1A ADPGlo: rat Dyrk1A kinase inhibitors, primary screen, biochemical, single point, plate reader; Dual specificity tyrosine-phosphorylation-regulated kinase 1A (Rattus norvegicus), Q63470; ADP-Glo luminescence, NFATc1 peptide; inhibition, % at 12.5 µM; hit rate 0.43% among 310,000; in the data active = inhibition above about 50%;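 note: plate controls were vehicle with enzyme for no effect and no enzyme for full effect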
GSK3A inh: blockers of GSK3A enzyme activity – biochemical, luminescence, cell-free homogeneous, HTS, primary screen; inhibition, % at 10 µM; AID 2650, 2010; Glycogen synthase kinase-3 alpha (Homo sapiens), P49840; GSK-3 alpha kinase, ADP-Glo luminescence, 60 min; hit rate 0.1% among 320,000;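 active = more than half of replicates show inhibition above 20%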;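 note: GST-tagged GSK-3 alpha with peptide substrate and 25 µM ATP; 0% = DMSO neutral wells and 100% = GW8510 positive control wells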
* = called active by the depositor; . = no result shown. Only a selection was taken, and hits are over-represented in it overall.

SMILES	GSK3B inh	STK33 inh	CDK5 inh	Dyrk1A ADPGlo	GSK3A inh
CCn1c2ccc(C)cc2c2nc3cc(C(=O)O)ccc3nc21	-5.3	56.6*	1.3	27.7	27.5
O=c1cc[nH]c2c1ccc1c(=O)cc[nH]c12	-0.2	4.8	0.8	0.7	2.1
COCCCNc1nc(N)c([N+](=O)[O-])c(NCC2CCCO2)n1 (stereo not drawn)	-0.1	1.2	-0.3	49.7	81.1*
C/C(=N\NC(=O)c1nnn(-c2nonc2N)c1-c1cccs1)c1cccc(O)c1	-0.1	-0.2	-0.8	10.9	65.5*
NS(=O)(=O)c1ccc(NC(=O)CSc2nnc(-c3ccc(O)cc3)o2)cc1	-2.1	6.8	0.4	29.8	53.3*
Oc1ccc(Nc2nc(-c3ccccc3O)nc3ccccc23)cc1	0.0	49.1*	2.4	3.2	-3.4
COC(=O)c1ccc(COc2cccc(C)c2C)cc1	15.7	-1.8	0.0	0.0	-2.2
CCOc1cc(C#N)ccc1OCC(=O)N1CCN(C(=O)c2cccs2)CC1	.	-0.1	-1.1	2.6	-0.1
Cc1ccc(C(=O)NNC(=O)CCCCC(=O)NNC(=O)c2ccc(C)cc2)cc1	-1.7	-0.9	-0.2	.	0.9
CC(Sc1nnc(Cc2ccccc2)n1C)C(=O)NC1CC1 (stereo not drawn)	.	.	-0.5	.	.
CC/C=C(\NC(C)=O)c1ccccc1	.	-3.9	-0.5	-6.8	-1.9
Nc1ccc(N=Nc2ccccc2O)c(N)c1	1.3	33.2*	.	.	1.8
COC(=O)c1ccc(COc2ccccc2/C=C/C(=O)c2ccc(OCC(=O)O)cc2)cc1	-8.0	50.1*	-1.4	-2.2	-1.9
CC(=O)n1cc(/C=N/NC(=O)c2sc(C)nc2C)c2ccccc21	-2.5	-0.4	.	2.1	7.7
COC(=O)CSc1ccc2nnc(-c3ccc(F)cc3)n2n1	-77.6*	3.1	-1.4	27.1	60.3*
CCC(Sc1ccc2nnc(-c3ccc(OC)c(OC)c3)n2n1)C(=O)O (stereo not drawn)	-0.1	38.1*	-2.5	2.1	19.2
Cc1ccc(-c2nc(NCc3ccco3)c3ccccc3n2)cc1	4.2	-1.4	0.6	1.8	-1.9
c1ccc(-c2nnc(SCC3CCCCO3)nc2-c2ccccc2)cc1 (stereo not drawn)	4.7	-5.5	0.5	0.3	1.3
O=C(Nc1cc(Cl)ccc1-n1cncn1)c1cc(F)c(F)c(F)c1F	0.2	-0.7	2.8	-2.4	-0.9
Cc1ccc(-n2c(=O)c3c4c(sc3n3c(=S)[nH]nc23)CCC4)cc1	1.3	-0.1	1.8	23.1	-5.7
O=C(Nc1nccs1)c1ccc(N2CCOCC2)c([N+](=O)[O-])c1	-7.8	25.5*	1.3	16.2	3.8
CCN(CC)CCNC(=O)c1ccc(NC(=O)C2CCN(c3ncnc4sc(C)c(C)c34)CC2)cc1	3.1	3.1	-0.4	31.6	53.3*
COC(=O)CN(C)C(=O)c1ccc2nc(Cc3cccc(Cl)c3)oc2c1	0.5	0.8	-0.6	-0.8	1.3
CCN1CCN(c2nc(-c3ccccc3Cl)nc3ccccc23)CC1	-4.0	0.8	-0.8	15.2	3.2
C=CCNc1nc(N)c(C(=O)c2ccc3c(c2)OCO3)s1	.	2.4	14.7	3.3	79.2*
SMILES	GSK3B inh	STK33 inh	CDK5 inh	Dyrk1A ADPGlo	GSK3A inh
Cc1cccc(Nc2nc(NCCCN3CCOCC3)nc(N)c2[N+](=O)[O-])c1	-74.4*	4.6	1.0	.	74.6*
CN(Cc1c(C(=O)N/N=C/c2ccc(O)cc2)nnn1-c1nonc1N)c1ccccc1	2.0	6.3	-0.4	37.3	75.0*
C[C@@H]1CN([C@@H](C)CO)C(=O)Cc2cc(NS(=O)(=O)c3cn(C)cn3)ccc2O[C@@H]1CN(C)C(=O)Nc1ccccc1	.	-0.8	0.1	-5.8	-2.3
CC(C)(C)C1=NN=C2c3ccccc3C(=O)C21 (stereo not drawn)	-3.3	30.0*	0.6	1.4	10.4
Cc1ccc(N(CC(O)CN2CCCCC2)S(=O)(=O)c2ccccc2)cc1 (stereo not drawn)	1.3	-1.7	-3.4	-1.7	94.2*
c1ccc2c(c1)CCN(c1nc(CN3CCOCC3)nc3sc4c(c13)CCCC4)C2	1.5	-1.4	-1.9	4.2	1.1
CCN(CC)Cc1c(C(=O)N/N=C/c2cccs2)nnn1-c1nonc1N	-3.1	-0.6	1.6	14.5	76.2*

Screening results (PubChem BioAssay)
